Holding throughout (type): functional
The test system of test [1] is Attelabidae. The test can be described thus: Insecticidal activity against Mechoris ursulus assessed as mortality at 1 mg/paper at 25 +/- 1 degC measured after 48 hr by filter paper diffusion method. The essentials:
(§1)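 M. ursulus larvae. Compound in 1 mL acetone applied to a filter paper (50-mm diameter), dried in a hood 2 min, then placed in the bottom of a polyethylene cup with the larvae. Controls got 1 mL acetone. Held at 25 ± 1 °C, 50-60% RH, 16L:8D. Run in triplicate, mean ± SE.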

In test [2] the test system is Attelabidae. In words: Insecticidal activity against Mechoris ursulus assessed as mortality at 2.5 mg/paper at 25 +/- 1 degC measured after 48 hr by filter paper diffusion method. The essentials:
as §1

In test [3] the test system is Attelabidae. The test can be described thus: Insecticidal activity against Mechoris ursulus assessed as mortality at 5 mg/paper at 25 +/- 1 degC measured after 48 hr by filter paper diffusion method. The procedure, abridged:
as §1

The mortality is the percentage killed.

Consider `O=C/C=C/c1ccccc1` [CINNAMALDEHYDE], for which the mortality in test [1] stood at 83.3%; in test [2] it was 100%; in test [3] it was 100%.
On to `O=Cc1ccccc1O` [SALICYLADEHYDE], for which the values for the mortality in test [1], in test [2] and in test [3] were 74.4%, 88.9% and 100%, respectively.
As to `C=CCc1ccc(O)c(OC)c1` [EUGENOL], the figures for the mortality in test [1], in test [2] and in test [3] were 66.7%, 90% and 100%, respectively.
As to `OC/C=C/c1ccccc1` [CINNAMIC ALCOHOL], the mortality in test [3] is on record as 50%.
As for `O=C(O)/C=C/c1ccccc1` [CINNAMIC ACID], the figures for the mortality in test [1], in test [2] and in test [3] were 53.3%, 73.3% and 86.7%, respectively.

The values above are taken from ChEMBL document CHEMBL3046144, “Insecticidal and fumigant activities of Cinnamomum cassia bark-derived materials against Mechoris ursulus (Coleoptera: attelabidae)” (2000).
